In publication PMC8237303 (Heliyon, 2021):

Columns and labels:
[1] = target: Cannabinoid CB1 receptor (Human) (Homo sapiens, UniProt P21554); test: [3H]-CP-55,940 binding assay; details: 0.1 mM l-menthol; Human recombinant
[2] = target: Cannabinoid CB2 receptor (Human) (Homo sapiens, UniProt P34972); test: [3H]-CP-55,940 binding assay; details: 0.1 mM l-menthol; Human recombinant
[3] = target: Dopamine D3 receptor (Human) (Homo sapiens, UniProt P35462); test: R-; type: binding; details: 0.1 mM l-menthol; Human recombinant
Sequence of Dopamine D3 receptor (Human) (P35462 whole entry): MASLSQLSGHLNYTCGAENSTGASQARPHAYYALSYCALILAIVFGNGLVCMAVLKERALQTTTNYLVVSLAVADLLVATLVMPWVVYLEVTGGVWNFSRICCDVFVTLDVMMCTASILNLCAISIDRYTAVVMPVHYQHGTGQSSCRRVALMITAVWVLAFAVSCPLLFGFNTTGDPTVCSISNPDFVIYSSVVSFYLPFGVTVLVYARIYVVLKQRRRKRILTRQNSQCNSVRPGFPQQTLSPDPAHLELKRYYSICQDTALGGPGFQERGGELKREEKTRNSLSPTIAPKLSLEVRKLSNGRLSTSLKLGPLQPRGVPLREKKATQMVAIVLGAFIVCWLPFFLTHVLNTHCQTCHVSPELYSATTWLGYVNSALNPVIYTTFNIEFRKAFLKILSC

[4] = target: Neurokinin NK1 receptor (Human) (Homo sapiens, UniProt P25103); test: [125I]-Substance P binding assay; details: 0.1 mM l-menthol; Human recombinant
Sequence of Neurokinin NK1 receptor (Human) (P25103 whole entry): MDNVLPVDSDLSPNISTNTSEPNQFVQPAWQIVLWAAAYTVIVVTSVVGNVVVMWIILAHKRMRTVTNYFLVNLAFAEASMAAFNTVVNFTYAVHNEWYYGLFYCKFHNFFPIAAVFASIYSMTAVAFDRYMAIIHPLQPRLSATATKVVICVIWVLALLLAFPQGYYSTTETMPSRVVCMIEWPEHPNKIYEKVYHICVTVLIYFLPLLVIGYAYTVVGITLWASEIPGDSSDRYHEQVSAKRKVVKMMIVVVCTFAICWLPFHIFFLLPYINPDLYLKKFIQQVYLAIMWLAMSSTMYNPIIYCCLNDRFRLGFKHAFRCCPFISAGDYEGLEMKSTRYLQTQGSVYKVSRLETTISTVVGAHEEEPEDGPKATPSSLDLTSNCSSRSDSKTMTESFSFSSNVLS

[5] = target: Dopamien D1 receptor (Human) (Homo sapiens, UniProt P21728); test: [3H]–SCH–23390 hydrochloride binding assay; details: 0.1 mM l-menthol; Human recombinant
Sequence of Dopamien D1 receptor (Human) (P21728 whole entry): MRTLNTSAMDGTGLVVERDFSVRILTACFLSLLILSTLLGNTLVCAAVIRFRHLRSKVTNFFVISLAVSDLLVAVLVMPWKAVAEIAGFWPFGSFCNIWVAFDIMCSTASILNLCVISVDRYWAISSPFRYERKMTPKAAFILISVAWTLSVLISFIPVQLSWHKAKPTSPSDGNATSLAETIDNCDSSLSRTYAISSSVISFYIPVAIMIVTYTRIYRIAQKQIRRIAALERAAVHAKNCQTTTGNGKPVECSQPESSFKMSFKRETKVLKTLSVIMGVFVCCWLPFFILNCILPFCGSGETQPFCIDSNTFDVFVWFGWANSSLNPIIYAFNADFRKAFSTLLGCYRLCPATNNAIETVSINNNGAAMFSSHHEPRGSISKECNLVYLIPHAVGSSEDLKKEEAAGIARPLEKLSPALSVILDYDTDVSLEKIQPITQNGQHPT

[6] = tested on: Glutamate receptor (AMPA); test: D,L-alpha-[3H]-Amino-3-Hydroxy-Methylisoxazole-4-Propionic Acid; type: binding; details: 0.1 mM l-menthol; Rat cerebral cortex
[7] = target: Histamine H3 receptor (Human) (Homo sapiens, UniProt Q9Y5N1); test: N-alpha-[3H]-Methylhistamine, Dihydrochloride binding assay; details: 0.1 mM l-menthol; Human recombinant
Sequence of Histamine H3 receptor (Human) (Q9Y5N1 whole entry): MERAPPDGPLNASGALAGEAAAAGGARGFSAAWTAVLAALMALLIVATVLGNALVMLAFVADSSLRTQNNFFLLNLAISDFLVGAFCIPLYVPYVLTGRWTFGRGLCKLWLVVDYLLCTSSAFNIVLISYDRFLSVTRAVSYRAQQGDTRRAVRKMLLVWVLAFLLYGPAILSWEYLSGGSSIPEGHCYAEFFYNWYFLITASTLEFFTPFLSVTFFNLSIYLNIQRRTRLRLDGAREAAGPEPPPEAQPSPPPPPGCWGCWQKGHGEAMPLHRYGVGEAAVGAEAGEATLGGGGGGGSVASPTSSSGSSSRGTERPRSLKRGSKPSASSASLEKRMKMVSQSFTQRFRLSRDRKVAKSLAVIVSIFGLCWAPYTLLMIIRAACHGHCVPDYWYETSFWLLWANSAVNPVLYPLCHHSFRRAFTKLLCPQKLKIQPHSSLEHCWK

[8] = target: Muscarinic M1 receptor (Human) (Homo sapiens, UniProt P11229); test: [3H]-Scopolamine Methyl Chloride binding assay; details: 0.1 mM l-menthol; Human recombinant
Sequence of Muscarinic M1 receptor (Human) (P11229 whole entry): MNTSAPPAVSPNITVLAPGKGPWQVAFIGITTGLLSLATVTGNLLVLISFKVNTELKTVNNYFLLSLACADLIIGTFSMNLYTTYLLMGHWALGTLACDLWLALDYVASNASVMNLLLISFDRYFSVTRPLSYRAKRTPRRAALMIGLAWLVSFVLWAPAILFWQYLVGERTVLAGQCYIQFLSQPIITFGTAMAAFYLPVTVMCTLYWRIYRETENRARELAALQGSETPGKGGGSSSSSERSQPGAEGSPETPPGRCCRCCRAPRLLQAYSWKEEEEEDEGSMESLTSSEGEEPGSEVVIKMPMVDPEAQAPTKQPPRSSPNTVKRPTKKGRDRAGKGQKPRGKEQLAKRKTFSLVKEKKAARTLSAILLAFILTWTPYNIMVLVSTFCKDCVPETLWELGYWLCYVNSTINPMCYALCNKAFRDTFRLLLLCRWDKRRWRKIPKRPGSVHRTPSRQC

mouse ambulation = test: Measurement of mouse ambulatory activity; type: in vivo; details: mice
Summary of the method: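 Ambulometer (SAM-10) recording; 30-min adaptation, then s.c. saline or 100, 200, 400 or 800 mg/kg test compound; n = 19–20 mice per group. Each mouse's activity normalized to its total adaptation-period activity, binned per 10 min (median, quartiles); total normalized activity over 60 min post-dose compared by Kruskal-Wallis then Wilcoxon versus vehicle, P < 0.05.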

Sequence of Cannabinoid CB1 receptor (Human) (P21554 whole entry): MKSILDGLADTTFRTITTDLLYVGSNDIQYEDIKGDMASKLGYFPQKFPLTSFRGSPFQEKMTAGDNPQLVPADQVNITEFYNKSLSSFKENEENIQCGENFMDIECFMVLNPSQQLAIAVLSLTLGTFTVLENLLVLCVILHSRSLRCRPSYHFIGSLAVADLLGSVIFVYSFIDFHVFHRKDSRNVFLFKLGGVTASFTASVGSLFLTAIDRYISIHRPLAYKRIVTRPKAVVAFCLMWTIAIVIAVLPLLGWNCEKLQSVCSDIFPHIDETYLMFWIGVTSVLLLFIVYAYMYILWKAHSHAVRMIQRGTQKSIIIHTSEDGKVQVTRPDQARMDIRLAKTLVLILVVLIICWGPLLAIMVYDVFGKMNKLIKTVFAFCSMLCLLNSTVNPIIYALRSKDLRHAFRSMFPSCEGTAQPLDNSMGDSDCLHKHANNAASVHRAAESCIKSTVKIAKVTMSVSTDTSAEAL
Sequence of Cannabinoid CB2 receptor (Human) (P34972 whole entry): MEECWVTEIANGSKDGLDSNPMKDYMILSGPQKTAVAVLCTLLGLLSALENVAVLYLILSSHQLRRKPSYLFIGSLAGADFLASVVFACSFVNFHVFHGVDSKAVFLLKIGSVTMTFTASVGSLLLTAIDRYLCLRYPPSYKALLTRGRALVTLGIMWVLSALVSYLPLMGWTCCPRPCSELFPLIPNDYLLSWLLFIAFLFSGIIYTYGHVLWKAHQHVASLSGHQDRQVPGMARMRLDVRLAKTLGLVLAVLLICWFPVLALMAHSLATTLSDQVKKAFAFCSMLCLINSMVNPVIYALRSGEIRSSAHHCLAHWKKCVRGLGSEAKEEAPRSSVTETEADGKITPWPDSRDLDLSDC

For `CC(C)[C@@H]1CC[C@@H](C)C[C@H]1O` [l-menthol], the “Inhibition by l-Menthol (%)” value [1] was 9.12%, the “Inhibition by l-Menthol (%)” value [2] was 8.57% and the “Inhibition by l-Menthol (%)” value [3] was 6.32%. The “Inhibition by l-Menthol (%)” value [4] was 3.74%, the “Inhibition by l-Menthol (%)” value [5] was 0% and the “Inhibition by l-Menthol (%)” value [6] was 0%. For the same molecule, the “Inhibition by l-Menthol (%)” value [7] was 0%, the “Inhibition by l-Menthol (%)” value [8] was 0% and the “Dose dependence of the ambulation-promoting effect” value (mouse ambulation; 100-800 mg/kg s.c., Kruskal-Wallis test P < 0.0001) was “dose dependent”. The “Time of maximum ambulatory activity after administration” value (mouse ambulation; subcutaneous 100-800 mg/kg) was 5 min.
